Results taken from ChEMBL document CHEMBL1123323, “Isolation, synthesis, and antitumor evaluation of spirohydantoin aziridine, a mutagenic metabolite of spirohydantoin mustard” (J Med Chem, 1986).
“And” between values parts separate entries of the source, which are not always exact repeats. Equal entries are not always repeated.

Experiments:
[1] = test system: P388; experiment: Percent increase in life span of treated (30 mg/kg, day 1 only) mice as compared to the untreated leukemia controls; Expressed as therapeutic response; assay type: functional, Mus musculus
Outline: (§1)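 Female CDF1 mice given 1×10^6 P388 leukemia cells intraperitoneally. Drug in reagent-grade Me₂SO, dosed by average body weight in 0.1 mL. Life-span increase is from median day of death versus untreated leukemic controls. Tumor cell kill and log change (net change in viable tumor stem cells, end versus start of treatment) use a historical doubling time of 0.44 day.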

[2] = Approximate number of tumor cells alive after administration (20 mg/kg, qd 1-9 days) in normal mice; Expressed as therapeutic response; assay type: ADME, organism-based; conditions: mouse, in vivo; outline: as §1
[3] = test system: P388; experiment: Percent of deaths after administration (5 mg/kg, qd 1-9 days) in leukemic mice; assay type: functional, Mus musculus; outline: as §1
[4] = test system: P388; experiment: Percent of deaths after administration (10 mg/kg, qd 1-9 days) in leukemic mice; assay type: functional, Mus musculus; outline: as §1
[5] = test system: Salmonella typhimurium; experiment: Mutagenic activity against Salmonella Typhimurium TA1535 (SHM equiv/plate 10 ug); Expressed as difference between the observed number of revertants and the average number of spontaneous revertants (Expt 1); assay type: functional, Salmonella enterica subsp. enterica serovar Typhimurium
Outline: (§2)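 Salmonella typhimurium TA1535 plate incorporation assay without S9 activation. TLC-isolated metabolite and synthetic aziridine dosed as SHM equivalents per plate. Score is revertants minus mean spontaneous revertants, from two separate experiments.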

[6] = test system: Salmonella typhimurium; experiment: Mutagenic activity against Salmonella Typhimurium TA1535 (SHM equiv/plate 100 ug); Expressed as difference between the observed number of revertants and the average number of spontaneous revertants (Expt 2); assay type: functional, Salmonella enterica subsp. enterica serovar Typhimurium; outline: as §2
[7] = test system: P388; experiment: Percent increase in life span of treated (10 mg/kg, day 1 only) mice as compared to the untreated leukemia controls; Expressed as therapeutic response; assay type: functional, Mus musculus; outline: as §1
[8] = test system: P388; experiment: Percent of deaths after administration (10 mg/kg, day 1 only) in leukemic mice; assay type: functional, Mus musculus; outline: as §1
[9] = test system: P388; experiment: Percent of deaths after administration (20 mg/kg, day 1 only) in leukemic mice; assay type: functional, Mus musculus
[10] = test system: P388; experiment: Approximate number of tumor cells alive after administration (30 mg/kg, day 1 only) in normal mice; Expressed as therapeutic response; assay type: functional, Mus musculus; outline: as §1
[11] = test system: Salmonella typhimurium; experiment: Mutagenic activity against Salmonella Typhimurium TA1535 (SHM equiv/plate 10 ug); Expressed as difference between the observed number of revertants and the average number of spontaneous revertants (Expt 2); assay type: functional, Salmonella enterica subsp. enterica serovar Typhimurium; outline: as §2
[12] = test system: P388; experiment: Percent increase in life span of treated (5 mg/kg, qd 1-9 days) mice as compared to the untreated leukemia controls; Expressed as therapeutic response; assay type: functional, Mus musculus; outline: as §1
[13] = test system: Salmonella typhimurium; experiment: Mutagenic activity against Salmonella Typhimurium TA1535 (SHM equiv/plate 1 ug); Expressed as difference between the observed number of revertants and the average number of spontaneous revertants (Expt 1); assay type: functional, Salmonella enterica subsp. enterica serovar Typhimurium; outline: as §2
[14] = test system: P388; experiment: Percent of deaths after administration (60 mg/kg, day 1 only) in normal mice; assay type: functional, Mus musculus
Outline: (§3)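 Non-tumored mice treated concurrently as drug toxicity controls. Drug in reagent-grade Me₂SO, dosed by average body weight in 0.1 mL. Deaths scored.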

[15] = Approximate number of tumor cells alive after administration (45 mg/kg, day 1 only) in normal mice; Expressed as therapeutic response; assay type: ADME, organism-based; conditions: mouse, in vivo; outline: as §1
[16] = Approximate number of tumor cells alive after administration (10 mg/kg, qd 1-9 days) in normal mice; Expressed as therapeutic response; assay type: ADME, organism-based; conditions: mouse, in vivo; outline: as §1
[17] = test system: P388; experiment: Approximate number of tumor cells alive after administration (20 mg/kg, day 1 only) in normal mice; Expressed as therapeutic response; assay type: functional, Mus musculus; outline: as §1
[18] = test system: P388; experiment: Percent increase in life span of treated (20 mg/kg, qd 1-9 days) mice as compared to the untreated leukemia controls; Expressed as therapeutic response; assay type: functional, Mus musculus; outline: as §1
[19] = test system: P388; experiment: Percent increase in life span of treated (10 mg/kg, qd 1-9 days) mice as compared to the untreated leukemia controls; Expressed as therapeutic response; assay type: functional, Mus musculus; outline: as §1
[20] = test system: P388; experiment: Percent of deaths after administration (20 mg/kg, qd 1-9 days) in leukemic mice; assay type: functional, Mus musculus; outline: as §1
[21] = test system: Salmonella typhimurium; experiment: Mutagenic activity against Salmonella Typhimurium TA1535 (SHM equiv/plate 1 ug); Expressed as difference between the observed number of revertants and the average number of spontaneous revertants (Expt 2); assay type: functional, Salmonella enterica subsp. enterica serovar Typhimurium; outline: as §2
[22] = test system: P388; experiment: Percent of deaths after administration (20 mg/kg, day 1 only) in normal mice; assay type: functional, Mus musculus; outline: as §3
[23] = test system: P388; experiment: Percent of deaths after administration (30 mg/kg, day 1 only) in normal mice; assay type: functional, Mus musculus; outline: as §3
[24] = test system: P388; experiment: Approximate log change after administration (20 mg/kg, day 1 only) in normal mice; Expressed as therapeutic response; assay type: functional, Mus musculus
Outline: (§4)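 Female CDF1 mice were implanted intraperitoneally with 1×10^6 P388 leukemia cells. Drug was prepared in reagent-grade Me₂SO according to average body weight, with each dose in 0.1 mL. Concurrent drug toxicity controls were run. Tumor cell kill was calculated from median day of death using a historical doubling time of 0.44 day. Log change is the net change in viable tumor stem cells from the start to the end of treatment.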

[25] = Approximate number of tumor cells alive after administration (5 mg/kg, qd 1-9 days) in normal mice; Expressed as therapeutic response; assay type: ADME, organism-based; conditions: mouse, in vivo; outline: as §1
[26] = test system: P388; experiment: Percent of deaths after administration (60 mg/kg, day 1 only) in leukemic mice; assay type: functional, Mus musculus; outline: as §1
[27] = test system: P388; experiment: Percent of deaths after administration (30 mg/kg, day 1 only) in leukemic mice; assay type: functional, Mus musculus; outline: as §1
[28] = test system: P388; experiment: Approximate log change after administration (30 mg/kg, day 1 only) in normal mice; Expressed as therapeutic response; assay type: functional, Mus musculus; outline: as §4
[29] = test system: P388; experiment: Percent of deaths after administration (20 mg/kg, qd 1-9 days) in normal mice; assay type: functional, Mus musculus; outline: as §3
[30] = test system: P388; experiment: Percent increase in life span of treated (20 mg/kg, day 1 only) mice as compared to the untreated leukemia controls; Expressed as therapeutic response; assay type: functional, Mus musculus; outline: as §1
[31] = Approximate number of tumor cells alive after administration (60 mg/kg, day 1 only) in normal mice; Expressed as therapeutic response; assay type: ADME, organism-based; conditions: mouse, in vivo; outline: as §1
[32] = test system: P388; experiment: Percent of deaths after administration (45 mg/kg, day 1 only) in leukemic mice; assay type: functional, Mus musculus; outline: as §1
[33] = test system: P388; experiment: Percent increase in life span of treated (60 mg/kg, day 1 only) mice as compared to the untreated leukemia controls; Expressed as therapeutic response; assay type: functional, Mus musculus; outline: as §1
[34] = test system: P388; experiment: (§5) Approximate number of tumor cells alive after administration (10 mg/kg, day 1 only) in normal mice; Expressed as therapeutic response; assay type: functional, Mus musculus; outline: as §1
[35] = as §5; assay type: ADME, organism-based; conditions: mouse, in vivo; outline: as §1
[36] = Approximate number of tumor cells alive after administration (15 mg/kg, day 1 only) in normal mice; Expressed as therapeutic response; assay type: ADME, organism-based; conditions: mouse, in vivo; outline: as §1
[37] = test system: P388; experiment: Percent of deaths after administration (5 mg/kg, day 1 only) in leukemic mice; assay type: functional, Mus musculus; outline: as §1
[38] = test system: P388; experiment: Approximate log change after administration (5 mg/kg, day 1 only) in normal mice; Expressed as therapeutic response; assay type: functional, Mus musculus; outline: as §1
[39] = test system: P388; experiment: Approximate log change after administration (10 mg/kg, day 1 only) in normal mice; Expressed as therapeutic response; assay type: functional, Mus musculus; outline: as §1
[40] = test system: P388; experiment: Percent increase in life span of treated (15 mg/kg, day 1 only) mice as compared to the untreated leukemia controls; Expressed as therapeutic response; assay type: functional, Mus musculus; outline: as §1
[41] = test system: P388; experiment: Percent of deaths after administration (15 mg/kg, day 1 only) in leukemic mice; assay type: functional, Mus musculus; outline: as §1
[42] = test system: P388; experiment: Percent increase in life span of treated (5 mg/kg, day 1 only) mice as compared to the untreated leukemia controls; Expressed as therapeutic response; assay type: functional, Mus musculus; outline: as §1
[43] = test system: P388; experiment: Approximate number of tumor cells alive after administration (5 mg/kg, day 1 only) in normal mice; Expressed as therapeutic response; assay type: functional, Mus musculus; outline: as §1
[44] = test system: P388; experiment: Percent of deaths after administration (15 mg/kg, day 1 only) in normal mice; assay type: functional, Mus musculus; outline: as §3
[45] = test system: P388; experiment: Percent of deaths after administration (10 mg/kg, day 1 only) in normal mice; assay type: functional, Mus musculus; outline: as §3

O=C1NC2(CCCCC2)C(=O)N1CCN1CC1
ILS [1]: 0% | Activity [2]: Toxic | Activity [3]: 83% | Activity [4]: 0% | Activity [5]: 227 | Activity [6]: 2000% | ILS [7]: 0% | Activity [8]: 0% | Activity [9]: 0% | Activity [10]: 4800000 | Activity [11]: 238 | ILS [12]: -5% | Activity [13]: 15 | Activity [14]: 0% | Activity [15]: Toxic | Activity [16]: Toxic | Activity [17]: 4800000 | ILS [18]: -25% | ILS [19]: -40% | Activity [20]: 83% | Activity [21]: 21 | Activity [22]: 0% | Activity [23]: 0% | Log change [24]: 0 | Activity [25]: Toxic | Activity [26]: 50% | Activity [27]: 16% and 0% | Log change [28]: 0 | Activity [29]: 0% | ILS [30]: 0% | Activity [31]: Toxic | Activity [32]: 33% | ILS [33]: -30% | Activity [34]: 4800000

O=C1NC2(CCCCC2)C(=O)N1CCN(CCCl)CCCl [SPIROMUSTINE]
Activity [2]: Toxic | Activity [35]: Toxic | Activity [3]: 100% | Activity [4]: 100% | Activity [36]: Toxic | Activity [37]: 10% | Log change [38]: -2.1 | ILS [12]: -45% | Log change [39]: -2.7 | Activity [16]: Toxic | ILS [18]: -60% | ILS [40]: 35% | ILS [19]: -50% | Activity [20]: 100% | Activity [41]: 40% | ILS [42]: 30% | Activity [43]: 43000 | Activity [25]: Toxic | Activity [44]: 50% | Activity [45]: 33% | Activity [34]: 8900
